Test results taken from ChEMBL document CHEMBL3244377, “Synthesis and biochemical evaluation of nucleosides of naphthoquinone heterocycles” (J Med Chem, 1977).
Active and inactive are the calls of the source. No cut-off for these calls is given here.

How the values were obtained:
[1] = system: Human alphaherpesvirus 1; assay: Antiviral activity against Herpes simplex virus 1 by tissue culture assay; type: functional, organism-based
[2] = system: Human rhinovirus A13; assay: Antiviral activity against Rhinovirus 13 by tissue culture assay; type: functional
[3] = system: Human respirovirus 3; assay: Antiviral activity against Parainfluenza virus 3 by tissue culture assay; type: functional, organism-based
[4] = target: T1, Hypoxanthine-guanine phosphoribosyltransferase (Mus musculus) (UniProt P00493); assay: Inhibition of hypoxanthine phosphoribosyltransferase in mouse Ehrlich ascites tumor cells assessed as decrease in purine nucleotide biosynthesis using [14C]hypoxanthine as substrate at 100 uM incubated for 20 mins followed by substrate addition for 60 mins by thin layer chromatography
T1 sequence (whole entry): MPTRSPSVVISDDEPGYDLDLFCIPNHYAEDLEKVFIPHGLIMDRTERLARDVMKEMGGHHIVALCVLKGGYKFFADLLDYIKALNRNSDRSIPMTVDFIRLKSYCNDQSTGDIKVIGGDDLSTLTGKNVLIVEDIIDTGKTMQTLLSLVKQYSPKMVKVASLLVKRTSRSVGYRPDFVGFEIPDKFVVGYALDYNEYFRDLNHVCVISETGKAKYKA
Method in brief: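 Ehrlich ascites tumor cell suspensions were preincubated 20 min with compound at 100 μM. [14C]Hypoxanthine was then added at 100 μM for a further 60 min. Cells were disrupted, and adenine and guanine nucleotides were resolved by TLC. Radioactivity in individual nucleotides of treated cells was compared with untreated cells to derive apparent purine-metabolism enzyme rates and their inhibition.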

| inhibition [4] [%] | Compound | Activity [1] | Activity [2] | Activity [3] |
| --- | --- | --- | --- | --- |
| 5 | O=C1c2ccccc2C(=O)c2[nH]ncc21 | inactive | inactive | inactive |
| 1 | O=C1c2ccccc2C(=O)c2[nH]nnc21 | inactive | inactive | inactive |

The remaining lines, values behind:

| Compound | inhibition [4] [%] | Activity [1] | Activity [2] | Activity [3] |
| --- | --- | --- | --- | --- |
| O=C1c2ccccc2C(=O)c2c1ncn2[C@@H]1O[C@H](CO)[C@@H](O)[C@H]1O | 68 | inactive | inactive | inactive |
| O=C1c2ccccc2C(=O)c2[nH]cnc21 | 82 | inactive | inactive | inactive |
| O=C1c2ccccc2C(=O)c2nn([C@@H]3O[C@H](CO)[C@@H](O)[C@H]3O)nc21 | 72 | inactive | inactive | inactive |
| O=C1c2ccccc2C(=O)c2nn([C@@H]3O[C@H](CO)[C@@H](O)[C@H]3O)cc21 | 0 | inactive | inactive | inactive |
